Screening results as filed in PubChem.
Hits are enriched below; roughly 2.3% of the tested compounds scored in any of these assays.
N-glyco inh: blocks N-linked glycosylation in D54 reporter cells | AID 588692 | reporter increase, % at 12.5 µM | D54 ERlucT glycosylation luciferase reporter, 24 h; percent of 100 nM tunicamycin response | 360,000 tested, 0.23% active;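 active means mean luciferase reporter signal, scaled so untreated is 0 and the glycosylation-blocking control 100, at or above a set limit in every replicate; inconclusive means mean reaches the limit but not every replicate does; inactive means mean below the limit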;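 further: luciferase carries N-glycosylation sites so blocking glycosylation raises the light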
PAX8 reporter: inhibitors of PAX8 transcriptional activity in RMG-I cells | RMG-I TPO-luciferase reporter, SteadyGlo, 24 h | inhibition, % at 12.6 µM | 360,000 tested, 1.2% active | AID 652154;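 active means mean replicate inhibition at least 60% with every replicate also reaching 60%; inconclusive means only one of the two criteria is met; inactive means mean below 60% and not all replicates reaching 60%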;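 further: luciferase light reporting Pax8 driven TPO promoter activity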
Env fusion inh: blocks HIV Env-driven cell-cell fusion | 360,000 tested, 1.1% active | HeLa-JRFL Env/CEM21 cell fusion, luciferase | AID 651610 | inhibition, % at 12.3 µM;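 active means mean replicate inhibition score of at least 50 and every replicate individually at or above 50; inconclusive means only one of the two criteria met; inactive means mean below 50 and not all replicates reaching 50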
PfHsp90 yeast 2: reduces growth (ATP signal) of yeast expressing P. falciparum Hsp90. S. cerevisiae expressing PfHsp90, BacTiter-Glo ATP, 48 h; yeast lacking PDR1 and PDR3 efflux regulators. inhibition, % at 9.4 µM. 310,000 tested, 0.32% active;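 active means every replicate shows inhibition above about 80%, whatever the replicate mean, limit read from the data; inconclusive means mean inhibition reaches the set limit but some replicate falls short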
Arr AP2 block: inhibitors of human beta-arrestin and AP2 interaction. FITC-arrestin peptide / GST-AP2 beads, flow cytometry; AP2 beta2 appendage carries R879A mutation. inhibition, % at 10 µM. 340,000 tested, 0.31% active;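 active means inhibition above a set limit, near 3 SD of compounds lacking own fluorescence, cut at about 54% in these data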
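System: GST-AP2 R879A glutathione beads. Medium: PBS with 0.05% Tween 20 and 0.1% BSA. Also added: FITC-arrestin peptide, 50 nM. Incubation: 12 min plus 1 h, RT. Measured by: high-throughput flow cytometry of beads, ex 488, em 535 nm. Evaluation: percent drop in bead-associated FITC signal.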
Rtt109 Vps75: inhibitors of Candida albicans Rtt109/Vps75 histone acetyltransferase. inhibition, % at 34.9 µM. Q5AAJ8. AID 540336. 330,000 tested, 0.16% active. purified Rtt109/Vps75, ThioGlo CoA-SH fluorescence, 4 h;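 active means inhibition of at least 50% in every replicate; inconclusive means best replicate reaches 50% inhibition but some replicates fall short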
Target sequence (Q5AAJ8 whole entry, looked up): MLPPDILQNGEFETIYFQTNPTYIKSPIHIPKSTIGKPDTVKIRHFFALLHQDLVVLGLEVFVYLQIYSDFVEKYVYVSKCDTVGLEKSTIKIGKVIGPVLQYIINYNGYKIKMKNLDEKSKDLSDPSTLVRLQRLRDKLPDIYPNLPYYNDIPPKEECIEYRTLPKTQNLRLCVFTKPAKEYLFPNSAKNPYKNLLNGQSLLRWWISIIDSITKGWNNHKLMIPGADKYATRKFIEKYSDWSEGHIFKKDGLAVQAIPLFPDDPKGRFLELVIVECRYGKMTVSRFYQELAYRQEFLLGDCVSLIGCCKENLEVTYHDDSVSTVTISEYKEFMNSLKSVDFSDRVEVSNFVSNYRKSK
A number is an active result; - = inactive; ? = inconclusive; . = no result shown; + = active, no number; ! = not confirmed by another sample; [ ] = remark or other dose.

SMILES	N-glyco inh	PAX8 reporter	Env fusion inh	PfHsp90 yeast 2	Arr AP2 block	Rtt109 Vps75
C[C@H](CO)N1C[C@H](C)[C@H](CN(C)S(=O)(=O)c2ccc(Cl)cc2)OCCCC[C@H](C)Oc2ccc(NS(=O)(=O)c3cccs3)cc2C1=O	.	66.8	-	.	.	.
C[C@@H]1CN([C@@H](C)CO)S(=O)(=O)c2ccc(C#Cc3ccccc3)cc2O[C@@H]1CN(C)C(=O)Nc1ccc2c(c1)OCO2	.	-	-	.	.	.
CN(C)/C=C/C(=O)c1ccc2noc(-c3cccc(F)c3)c2c1	-	-	-	107	-	-
COc1ccccc1-c1cnc2c(c1)C(=O)N([C@@H](C)CO)C[C@H](C)[C@@H](CN(C)Cc1cncnc1)O2	.	.	-	.	.	.
CCCNC(=O)C[C@H]1CC[C@@H]2[C@H](COC[C@H](O)CN2C(=O)c2cccnc2)O1	.	-	-	.	.	.
Cc1cc(=O)[nH]c2ccccc12	-	.	.	-	-	-
COc1cccc2c1C(=O)c1c(O)c3c(c(O)c1C2=O)C[C@@](O)(C(C)=O)C[C@@H]3O[C@H]1C[C@H](N)[C@H](O)[C@H](C)O1	-	114	.	-	-	?
CC(Nc1nc(-c2ccc(F)cc2)cs1)c1nc2cc(C(F)(F)F)ccc2n1CCCO (centres undefined)	-	-	75	-	-	-
COc1cccc(N(C(=O)CCl)C(C(=O)NCCc2ccccc2)c2cccs2)c1 (centres undefined)	-	.	65.2	-	-	-
CN(C)C(=O)c1cccc(-c2ccc([C@@H]3[C@@H](CO)N4CCCCN(C(=O)C5CCCC5)C[C@@H]34)cc2)c1	.	-	.	.	.	.
CNC[C@H]1Oc2cc(C#CCC(C)C)ccc2S(=O)(=O)N([C@H](C)CO)C[C@@H]1C	.	.	-	.	.	.
C[n+]1c2cc(N)ccc2cc2ccc(N)cc21	-	66.2!	-	-	-	-
COc1ccccc1N=c1oc2cc(O)ccc2cc1C(N)=O	-	-	-	97	-	-
O=C(c1cccnc1)N1CC(=O)N2[C@H](CO)[C@H](c3ccc(/C=C/c4ccccc4)cc3)[C@@H]2C1	.	-	.	.	.	.
COc1cc(/C=N\NC(=O)c2ccc(-c3ccccc3)cc2)cc(OC)c1O	-	75	.	-	-	-
O=S(=O)(c1ccc(F)cc1)N1CC[C@@H]2[C@H](CO)Nc3ccc(-c4ccccc4F)cc3[C@@H]21	.	-	.	.	.	.
CCN(CC)c1ncnc2ccc(Br)cc12	-	.	87	-	-	-
O=C(Nc1ccc(F)cc1)N1CCCCN2[C@H](CO)[C@H](c3ccc(-c4ccccc4F)cc3)[C@H]2C1	.	64	.	.	.	.
O=C(Nc1ccc(F)cc1F)N1CCCN(c2ccc(C(F)(F)F)cn2)CC1	-	-	-	-	-	-
O=C(Nc1ccc(F)cc1)N1CCCCN2[C@@H](CO)[C@@H](c3ccc(C#Cc4ccccc4)cc3)[C@@H]2C1	.	77	.	.	.	.
CCCC#Cc1ccc2c(c1)O[C@@H](CN(C)C(C)=O)[C@@H](C)CN([C@@H](C)CO)S2(=O)=O	.	.	-	.	.	.
CCCNC(=O)N1C[C@H](O)COC[C@@H]2O[C@@H](CC(=O)N3CCCCC3)CC[C@H]21	.	-	.	.	.	.
O=C(C[C@@H]1CC[C@@H]2[C@H](COC[C@H](O)CN2Cc2ccc3c(c2)OCO3)O1)Nc1ccc(-c2ccccc2)cc1	.	80	-	.	.	.
C[C@@H]1CN([C@H](C)CO)C(=O)Cc2cc(NC(=O)Nc3ccccc3)ccc2O[C@H]1CN(C)C(=O)Nc1ccc(C(F)(F)F)cc1	.	-	-	.	.	.
CC(C)(C)c1ccc(C(=O)O/N=C(\N)c2ccccn2)cc1	-	70	-	-	-	-
C[C@@H]1CCCCO[C@H](CN(C)Cc2ccccc2)[C@H](C)CN([C@H](C)CO)C(=O)c2cc(NS(=O)(=O)c3ccccc3)ccc2O1	.	-	-	.	.	.
C[C@H](CO)N1C[C@H](C)[C@@H](CN(C)S(=O)(=O)c2ccc(F)cc2)Oc2cc(Br)ccc2S1(=O)=O	.	-	-	.	.	.
O=C(C[C@@H]1C[C@@H]2c3cc(NC(=O)C4CCC4)ccc3O[C@@H]2[C@@H](CO)O1)NCC(F)(F)F	.	-	90[16.7 µM]	.	.	.
